Rows were chosen to be rich in hits. Some 3.6% of all compounds tested hit in one or more screens of this group.
pPAFAH FP inh: inhibitors of human plasma PAF acetylhydrolase (pPAFAH); Q13093; recombinant pPAFAH, FP-rhodamine probe fluorescence polarization; inhibition, % at 3.39 µM; hit rate 1.5% among 330,000; AID 463082;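 active = inhibition above the mean inhibition across the screen plus 3 SD, cut at about 25% in these data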;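 also: inhibitors block binding of the rhodamine activity-based probe so polarization drops; 0% = enzyme with DMSO and 100% = wells lacking pPAFAH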
PAFAH1B2 FP inh: blocks human PAF acetylhydrolase 1b catalytic subunit 2; hit rate 1.2% among 340,000; P68402; recombinant PAFAH1B2, FP-rhodamine activity probe, fluorescence polarization; inhibition, % at 3.39 µM; AID 492953;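 active = inhibition above the mean of all tested compounds plus 3 SD, cut at about 24% in these data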;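 also: 0% = enzyme with DMSO and 100% = wells lacking PAFAH1B2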
Target sequence (P68402 whole entry, looked up): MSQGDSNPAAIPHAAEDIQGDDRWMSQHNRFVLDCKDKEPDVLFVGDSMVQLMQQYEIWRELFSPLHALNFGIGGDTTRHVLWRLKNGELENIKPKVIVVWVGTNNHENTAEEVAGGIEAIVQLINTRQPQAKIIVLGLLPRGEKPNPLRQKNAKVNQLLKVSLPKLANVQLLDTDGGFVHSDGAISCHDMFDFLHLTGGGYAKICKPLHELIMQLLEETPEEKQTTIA
PAFAH2 FP inh: PAFAH2 (human) inhibition. recombinant PAFAH2, FP-rhodamine activity probe, fluorescence polarization. hit rate 0.99% among 340,000. AID 492956. inhibition, % at 3.39 µM. Q99487;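 active = inhibition above the mean over all tested compounds plus 3 SD, cut at about 30% in these data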;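 also: inhibitors block probe labeling of enzyme so polarization drops; 0% = enzyme with DMSO and 100% = wells lacking PAFAH2 protein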
PAFAH1B3 FP inh: inhibitors of human PAFAH1B3 | inhibition, % at 3.39 µM | hit rate 0.28% among 340,000 | recombinant PAFAH1B3, FP-rhodamine probe, fluorescence polarization | AID 492972 | Q15102;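 active = inhibition above the screen-wide average of all tested compounds plus 3 SD, cut at about 25% in these data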;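 also: 0% = enzyme with DMSO only and 100% = wells lacking PAFAH1B3 protein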
VIM-2 inhibitor: inhibitors of Pseudomonas aeruginosa VIM-2 metallo-beta-lactamase | hit rate 0.89% among 290,000 | inhibition, % at 5.6 µM | purified VIM-2, nitrocefin hydrolysis, epi-absorbance fluorescence | AID 1527;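 active = inhibition above the mean of all tested compounds plus 3 SD, cutoff set per screening run, cut at about 7.5% in these data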;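 also: red hydrolysis product quenches plate fluorescence so inhibitors raise well fluorescence; 0% = enzyme with DMSO and 100% = DMSO without enzyme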
IMP-1 inh-1: inhibitors of Pseudomonas aeruginosa IMP-1 metallo-beta-lactamase; purified IMP-1, nitrocefin hydrolysis, epi-absorbance fluorescence; inhibition, % at 5.6 µM; hit rate 0.45% among 290,000;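 active = inhibition above the mean plus 3 SD of all compounds in the same screening run, cut at about 4.5% in these data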;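 also: 0% = IMP-1 with DMSO and 100% = DMSO wells lacking enzyme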
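Test system: recombinant IMP-1 enzyme, purified / Medium: HEPES buffer pH 7.1 with ZnSO4 and Brij 35 / Doses: single dose, 5.6 µM / Times: 25 °C, 15 min preincubation, 25 min reaction / Detection: Epi-absorbance via hydrolysed-nitrocefin quenching of white-plate fluorescence, 480/530 nm, EDTA stop / Evaluation: percent inhibition from optical density relative to buffer-blank wells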
IMP-1 inh-2: blocks IMP-1 metallo-beta-lactamase in VIM-2 selectivity screen; purified IMP-1, nitrocefin hydrolysis, epi-absorbance fluorescence; inhibition, % at 5.6 µM; 1,300 tested, under 10 active; shares compounds with VIM-2 inhibitor; call rule not given here;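 also: 0% = enzyme with vehicle and 100% = vehicle without enzyme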
VIM-2 FRET ctr: VIM-2 FRET inhibition, artifact counter-screen; shares compounds with VIM-2 inhibitor; AID 1857; hit rate 23% among 1,300; inhibition, % at 5.6 µM; purified VIM-2, CCF2 FRET substrate hydrolysis;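 active = inhibition above the mean of all tested compounds plus 3 SD, cut at about 19% in these data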;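 also: 0% = VIM-2 plus DMSO and 100% = no enzyme wells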
TEM-1 counter: TEM-1 inhibition, counter-screen for VIM-2 inhibitors | inhibition, % at 5.6 µM | hit rate 3% among 1,300 | shares compounds with VIM-2 inhibitor | Purified TEM-1, nitrocefin hydrolysis, epi-absorbance fluorescence;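 active = inhibition above that campaign's mean inhibition plus 3 SD, cut at about 0.46% in these data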;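 also: 0% = TEM-1 with DMSO and 100% = TEM-1 with 100 µM potassium clavulanate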
Target sequence (P62593 whole entry, looked up): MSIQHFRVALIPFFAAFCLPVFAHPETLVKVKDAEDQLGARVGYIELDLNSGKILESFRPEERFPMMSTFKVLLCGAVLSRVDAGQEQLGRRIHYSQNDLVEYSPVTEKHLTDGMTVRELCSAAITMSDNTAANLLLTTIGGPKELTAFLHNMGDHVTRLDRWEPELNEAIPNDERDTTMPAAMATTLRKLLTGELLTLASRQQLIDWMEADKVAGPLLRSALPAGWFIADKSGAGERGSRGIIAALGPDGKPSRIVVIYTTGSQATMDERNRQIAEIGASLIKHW
VIM-2 confirm 2: confirmation of P. aeruginosa VIM-2 metallo-beta-lactamase inhibitors. AID 2187. inhibition, % at 5.6 µM. shares compounds with VIM-2 inhibitor. purified VIM-2, nitrocefin hydrolysis, epi-absorbance. hit rate 96% among 1,300;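 active = inhibition of the VIM-2 beta-lactamase enzyme above about 11% from the earlier first-round screen, limit read from the data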;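 also: 0% = VIM-2 with DMSO and 100% = buffer wells without enzyme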
* marks the source's active call; other numbers are inactive results; nt = no result shown.

SMILES	pPAFAH FP inh	PAFAH1B2 FP inh	PAFAH2 FP inh	PAFAH1B3 FP inh	VIM-2 inhibitor	IMP-1 inh-1	IMP-1 inh-2	VIM-2 FRET ctr	TEM-1 counter	VIM-2 confirm 2
CCOC(=O)c1cccc(NC(=O)CSc2nncn2-c2ccccn2)c1	-1	7	7	1	-2	-1	nt	nt	nt	nt
COc1ccc(CCn2c(=N)c(C(=O)NCC3CCCO3)cc3c(=O)n4ccccc4nc32)cc1OC (configuration not stated)	-1	5	-2	0	14*	-2	-2	-1	-5	21*
C/C(=N\NC(=O)c1ccc(-n2cnnn2)cc1)c1ccc(Cl)cc1	-1	0	8	5	nt	nt	nt	nt	nt	nt
Cc1ccccc1C(=O)c1cccn1CC(=O)O	3	0	4	-3	38*	-3	-2	57*	1.3*	43*
Cc1ccc(OCCCCNC(C)c2ccccc2)c(C)c1 (configuration not stated)	0	-1	1	1	-3	-3	nt	nt	nt	nt
Cc1ccc(C(=O)Nc2ccc(N3CCN(C)CC3)cc2)cc1C	7	1	-10	2	16*	-2	-3	1	-6	29*
COc1ccc2nc(C)cc(Nc3ccc(N4CCN(C)CC4)cc3)c2c1	2	0	-2	4	90*	-2	-3	-5	-5	91*
CN(CCC#N)C(=O)c1cc2c(Cl)nc3ccccc3c2s1	5	-2	2	-2	20*	-2	-4	7	-6	25*
C[C@]1(O)CC(=O)C=C[C@H]1Nc1ccccc1	nt	6	4	6	nt	nt	nt	nt	nt	nt
CCOC(=O)N1CCC(Nc2ccc3nnc(-c4ccccc4)n3n2)CC1	-4	-1	10	3	15*	-4	-3	0	-3	24*
CCOC(=O)CSc1nc(-c2ccccn2)ncc1OC	1	3	0	12	17*	-5	-4	-25	-4	25*
CCCn1c(SCC(=O)N2CCN(CC)CC2)nc2c1c(=O)n(C)c(=O)n2C	4	0	11	2	52*	-1	-4	1	-6	61*
Cc1c(OCC(=O)NCc2ccncc2)ccc2c3c(c(=O)oc12)CCCC3	-3	-5	3	4	49*	0	0	-6	-7	63*
CC(=O)N1c2ccc(S(=O)(=O)N(C)CC(=O)Nc3cccc(C)c3)cc2CC1C (configuration not stated)	2	-1	-1	-1	-8	-3	nt	nt	nt	nt
Cc1ccc(CCNC(=O)c2cc(S(=O)(=O)N3CCCC3)cn2C)cc1	2	11	-7	-2	-1	-1	nt	nt	nt	nt
C=C1CSc2nc(=O)c3c4c(sc3n21)CCCC4	1	-5	8	3	14*	-2	-3	-1	-7	33*
Cc1ccc(N2CC(C(=O)Nc3nc4ccc(S(C)(=O)=O)cc4s3)CC2=O)cc1 (configuration not stated)	3	-2	2	0	1	-1	nt	nt	nt	nt
O=C(N/N=C/C1CC=CCC1)c1ccc(O)cc1O (configuration not stated)	0	1	-2	7	-3	-2	nt	nt	nt	nt
CCN(CC)CCNc1ncnc2c1sc1nc(N3CCOCC3)c3c(c12)CCCC3	2	7	-7	0	15*	-3	-4	0	-7	33*
Cc1cnc(NC(=O)C2CC(=O)N(c3cccc(Cl)c3)C2)s1 (configuration not stated)	0	-1	10	5	-5	-4	nt	nt	nt	nt
N#Cc1cc2c(=O)n3ccccc3nc2n(CCCn2ccnc2)c1=N	4	-2	-4	3	45*	0	-2	-10	-3	78*
CC(=O)c1ccc2c(c1)c(C#N)c1ccccc1[n+]2[O-]	nt	4	1	4	24*	2	-2	3	2.7*	28*
CN(CC(=O)Nc1ccccc1C(F)(F)F)C(=O)C1CCN(S(=O)(=O)c2ccc3c(c2)OCCO3)CC1	0	-1	0	3	nt	nt	nt	nt	nt	nt

Compound activity from PubChem BioAssay.
